The record followed here is ChEMBL document CHEMBL1151774, “Synthesis and biological evaluation of new N-linked 5-triazolylmethyl oxazolidinones” (Eur J Med Chem, 2008).

Data set [1] has as its system Streptococcus pneumoniae. Briefly: Antimicrobial activity against sStreptococcus pneumoniae after 16 to 18 hrs by agar dilution method. It is filed as functional. (In general: Agar dilution tests growth on a series of plates holding different concentrations.)
Data set [2] has as its system Staphylococcus aureus. Briefly: Antimicrobial activity against Staphylococcus aureus ATCC 29213 after 16 to 18 hrs by agar dilution method. It is filed as functional.
In data set [3] the test system is Staphylococcus aureus. Briefly: Antimicrobial activity against methicillin-resistant Staphylococcus aureus after 16 to 18 hrs by agar dilution method. The format is functional.
The subject of data set [4] is Staphylococcus aureus. Briefly: Antimicrobial activity against methicillin-susceptible Staphylococcus aureus after 16 to 18 hrs by agar dilution method. The format is functional.
For data set [5], the system named is Enterococcus faecalis. Briefly: Antimicrobial activity against Enterococcus faecalis after 16 to 18 hrs by agar dilution method. It is filed as functional.
Data set [6] has as its system Staphylococcus aureus. Briefly: Antimicrobial activity against methicillin-resistant Staphylococcus aureus 05-2 infected in po dosed KunMing SPF mouse. The format is functional. The essentials:
(§1)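 Mice given a lethal systemic infection by intraperitoneal injection of the MLD inoculum of MRSA 05-2. Compound dosed orally or by i.v. injection in 0.9% NaCl immediately and 4 h post-infection. ED50 (dose curing 50% of infected mice) calculated by the Bliss method on day 7 post-infection, with 95% confidence ranges.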

Data set [7] has as its system Staphylococcus aureus. Briefly: Antimicrobial activity against methicillin-resistant Staphylococcus aureus 05-2 infected in iv dosed KunMing SPF mouse. The format is functional. A digest of the protocol:
as §1

Data set [8] in a line: AUC (0 to infinity) in Sprague-Dawley rat at 50 mg/kg, po. The format is ADME, organism-based, Plasma. The arrangement: time infinity, dose 50 mg/kg, route oral. Particulars: Sprague-Dawley, plasma. The essentials: (§2)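 Single dose given orally (10 or 50 mg/kg) or intravenously (10 mg/kg). Serial 300 µL blood samples were taken from the retrobulbar vein. Plasma was quantified by LC-MS. Parameters came from mean plasma concentration by non-compartmental analysis. F is absolute oral bioavailability, assuming linear pharmacokinetics.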

The nature of data set [9]: AUC (0 to infinity) in Sprague-Dawley rat at 10 mg/kg, po. The format is ADME, organism-based, Plasma. The arrangement: time infinity, dose 10 mg/kg, route oral. To be noted: Sprague-Dawley, plasma. The essentials:
as §2

Data set [10] in a line: Tmax in Sprague-Dawley rat at 50 mg/kg, po. To be noted: in vivo. On the set-up: dose 50 mg/kg, route oral. It is filed as ADME, organism-based. A digest of the protocol:
as §2

Data set [11] can be described thus: Elimination half life in Sprague-Dawley rat at 10 mg/kg, po. It is filed as ADME, organism-based. On the set-up: dose 10 mg/kg, route oral. Particulars: in vivo, read-out: beta t1/2 (converted). The essentials:
as §2

Data set [12] can be described thus: Elimination half life in Sprague-Dawley rat at 10 mg/kg, iv. The format is ADME, organism-based. To be noted: in vivo, read-out: beta t1/2 (converted). The arrangement: dose 10 mg/kg, route intravenous. The essentials:
as §2

Data set [13] is described as follows: Cmax in Sprague-Dawley rat at 10 mg/kg, po. Particulars: in vivo. The arrangement: dose 10 mg/kg, route oral. It is filed as ADME, organism-based. The essentials: as §2
Data set [14] in a line: AUC (0 to infinity) in Sprague-Dawley rat at 10 mg/kg, iv. The format is ADME, organism-based. The arrangement: time infinity, dose 10 mg/kg, route intravenous. To be noted: plasma. A digest of the protocol:
as §2

Data set [15] in a line: Tmax in Sprague-Dawley rat at 10 mg/kg, po. On the set-up: dose 10 mg/kg, route oral. It is filed as ADME, organism-based. To be noted: in vivo. The essentials: as §2
Data set [16] in a line: Oral bioavailability in Sprague-Dawley rat at 10 mg/kg. It is filed as ADME, organism-based. Particulars: in vivo. A digest of the protocol: as §2
The nature of data set [17]: Cmax in Sprague-Dawley rat at 50 mg/kg, po. On the set-up: dose 50 mg/kg, route oral. The format is ADME, organism-based. To be noted: in vivo. A digest of the protocol: as §2
A short description of data set [18]: Clearance in Sprague-Dawley rat at 10 mg/kg, iv. On the set-up: dose 10 mg/kg, route intravenous. It is filed as ADME, organism-based. To be noted: in vivo. The essentials: as §2
Data set [19] in a line: Elimination half life in Sprague-Dawley rat at 50 mg/kg, po. It is filed as ADME, organism-based. On the set-up: dose 50 mg/kg, route oral. Particulars: in vivo, read-out: beta t1/2 (converted). A digest of the protocol: as §2
Data set [20] in a line: Clearance in Sprague-Dawley rat at 50 mg/kg, po. The format is ADME, organism-based. The arrangement: dose 50 mg/kg, route oral. Particulars: in vivo. The essentials: as §2
Data set [21] can be described thus: Clearance in Sprague-Dawley rat at 10 mg/kg, po. The format is ADME, organism-based. On the set-up: dose 10 mg/kg, route oral. To be noted: in vivo. A digest of the protocol:
as §2

Data set [22] relates to Staphylococcus aureus. Briefly: Antimicrobial activity against methicillin-resistant Staphylococcus aureus 05-2 infected in sc dosed KunMing SPF mouse. It is filed as functional.

In brackets after ≈: the same amount, converted by molar mass.

For orientation: MIC means the lowest concentration found to suppress growth. Higher therefore signals a less susceptible organism. As usually defined, the ED50 is the dose that gives a 50% effect, or the effect in half of the subjects. Low readings indicate greater potency, high ones weaker potency. One may read the AUC(0-inf) as the area under the concentration-time curve extrapolated to infinity. Usually Tmax stands for the time at which the peak concentration occurs. A word on the Cmax: it is the highest concentration seen after dosing. In general, bioavailability refers to dose-corrected exposure relative to a reference, in per cent. A higher bioavailability goes with good availability. The term clearance denotes a measure of how efficiently the substance is removed, as volume per time. A word on the CL/F: it is the apparent clearance, not corrected for the fraction that reaches the circulation.

With `O=C1O[C@@H](Cn2ccnn2)CN1c1ccc(N2CCN(Cc3cccs3)CC2)c(F)c1`, the MIC amounted to 0.06 mg/L (≈ 0.136 µM) in data set [1]; 0.06 mg/L (≈ 0.136 µM) in data set [2]; 0.06 mg/L (≈ 0.136 µM) in [3]; 0.06 mg/L (≈ 0.136 µM) in data set [4]; 2 mg/L (≈ 4.52 µM) in data set [5].
Regarding `O=C1O[C@@H](Cn2ccnn2)CN1c1ccc(N2CCN(Cc3ccco3)CC2)c(F)c1`, the MIC in data set [1] is 0.5 mg/L (≈ 1.17 µM); in data set [2], 0.06 mg/L (≈ 0.141 µM); in data set [3], 0.5 mg/L (≈ 1.17 µM); in data set [4], 0.06 mg/L (≈ 0.141 µM); in [5], 0.5 mg/L (≈ 1.17 µM). Besides, the ED50 in data set [6] was 12.3 mg/kg; in [7] it was 12 mg/kg.
Regarding `O=C1O[C@@H](Cn2ccnn2)CN1c1ccc(N2CCN(Cc3ccoc3)CC2)c(F)c1`, the AUC(0-inf) is 85.8 µg·h/mL in data set [8], 16.4 µg·h/mL in [9] and 26.2 µg·h/mL in data set [14]. In addition, the minimal inhibitory concentration (MIC) in [1] is 0.03 mg/L (≈ 0.0703 µM); in [2], 0.008 mg/L (≈ 0.0188 µM); in data set [3], 0.03 mg/L (≈ 0.0703 µM); in data set [4], 0.008 mg/L (≈ 0.0188 µM); in data set [5] it was 0.5 mg/L (≈ 1.17 µM). In addition, the ED50 turned out to be 7.47 mg/kg in [6] and 6.99 mg/kg in [7]. Moreover, the Tmax in [10] came to 1.9 h; in data set [15], 0.88 h. Further, the half-life in [11] was 2.76 h; in data set [12], 2.95 h; in data set [19], 8.6 h. The results for the Cmax in data set [13] and in data set [17] were 3.04 µg/mL and 10.7 µg/mL, respectively. In data set [16], the bioavailability was 62.7%. This compound also had a clearance in data set [18] of 0.419 L/h/kg. Also, the CL/F came to 0.532 L/h/kg in data set [20] and 0.63 L/h/kg in data set [21].
For `Nc1cccc(CN2CCN(c3ccc(N4C[C@H](Cn5ccnn5)OC4=O)cc3F)CC2)c1`, the MIC stood at 0.5 mg/L (≈ 1.11 µM) in data set [1]; 0.25 mg/L (≈ 0.554 µM) in data set [2]; 0.5 mg/L (≈ 1.11 µM) in data set [3]; 0.25 mg/L (≈ 0.554 µM) in data set [4]; 0.5 mg/L (≈ 1.11 µM) in data set [5].
With `O=C1O[C@@H](Cn2ccnn2)CN1c1ccc(N2CCN(Cc3cccnc3)CC2)c(F)c1`, the MIC in data set [1] was 1 mg/L (≈ 2.29 µM); in [2], 0.125 mg/L (≈ 0.286 µM); in data set [3] it was 1 mg/L (≈ 2.29 µM); in data set [4], 0.125 mg/L (≈ 0.286 µM); in data set [5], 1 mg/L (≈ 2.29 µM).
`O=Cc1ccc(CN2CCN(c3ccc(N4C[C@H](Cn5ccnn5)OC4=O)cc3F)CC2)cc1`: the MIC is 1 mg/L (≈ 2.15 µM) in data set [1]; 0.008 mg/L (≈ 0.0172 µM) in data set [2]; 0.25 mg/L (≈ 0.538 µM) in data set [3]; 1 mg/L (≈ 2.15 µM) in [4]; 2 mg/L (≈ 4.31 µM) in [5].
With `Cc1ccsc1CN1CCN(c2ccc(N3C[C@H](Cn4ccnn4)OC3=O)cc2F)CC1`, the MIC was found to be 4 mg/L (≈ 8.76 µM) in data set [1]; 1 mg/L (≈ 2.19 µM) in data set [2]; 4 mg/L (≈ 8.76 µM) in [3]; 1 mg/L (≈ 2.19 µM) in [4]; 4 mg/L (≈ 8.76 µM) in data set [5].
For `Cc1ccc(CN2CCN(c3ccc(N4C[C@H](Cn5ccnn5)OC4=O)cc3F)CC2)o1`, the MIC in [1] came to 2 mg/L (≈ 4.54 µM); in [2] it was 0.125 mg/L (≈ 0.284 µM); in data set [3], 1 mg/L (≈ 2.27 µM); in [4], 0.125 mg/L (≈ 0.284 µM); in [5], 2 mg/L (≈ 4.54 µM).
As for `O=C1O[C@@H](Cn2ccnn2)CN1c1ccc(N2CCN(Cc3ccsc3)CC2)c(F)c1`, the MIC is 0.5 mg/L (≈ 1.13 µM) in data set [1]; 0.06 mg/L (≈ 0.136 µM) in data set [2]; 1 mg/L (≈ 2.26 µM) in data set [3]; 0.06 mg/L (≈ 0.136 µM) in [4]; 1 mg/L (≈ 2.26 µM) in data set [5].
Regarding `CC(=O)NC[C@H]1CN(c2ccc(N3CCOCC3)c(F)c2)C(=O)O1` [LINEZOLID], the ED50 in data set [6] and in [7] was 8.45 mg/kg in each case. For the same compound, the MIC was determined as 0.5 mg/L (≈ 1.48 µM) in data set [2], 1 mg/L (≈ 2.96 µM) in [3] and 0.5 mg/L (≈ 1.48 µM) in data set [4].
Turning to `CN[C@H](CC(C)C)C(=O)N[C@H]1C(=O)N[C@@H](CC(N)=O)C(=O)N[C@H]2C(=O)N[C@H]3C(=O)N[C@H](C(=O)N[C@H](C(=O)O)c4cc(O)cc(O)c4-c4cc3ccc4O)[C@H](O)c3ccc(c(Cl)c3)Oc3cc2cc(c3O[C@@H]2O[C@H](CO)[C@@H](O)[C@H](O)[C@H]2O[C@H]2C[C@](C)(N)[C@H](O)[C@H](C)O2)Oc2ccc(cc2Cl)[C@H]1O` [VANCOMYCIN], the MIC in data set [1] stood at 1 mg/L (≈ 0.69 µM); in [2], 0.125 mg/L (≈ 0.0863 µM); in [4] it was 0.125 mg/L (≈ 0.0863 µM); in data set [5] it was 1 mg/L (≈ 0.69 µM). Moreover, the figures for the ED50 in [22] and in data set [7] were 6 mg/kg and 6.54 mg/kg, respectively.
